Only some compounds are listed: those with a hit (about 2.3% of all), similar ones and a draw of the others.
PLC-gamma1 inh – blocks human PLC-gamma1 enzyme activity | P19174 | purified PLC-gamma1, fluorogenic substrate, fluorescence | inhibition, % at 12.2 µM | 0.84% of 370,000 active; in the data active means inhibition above about 9.5%
ADAM17 inh – ADAM17 inhibition, QFRET primary screen | recombinant ADAM17, EDANS/DABCYL FRET peptide cleavage | 0.83% of 370,000 active | P78536 | AID 720648 | inhibition, % at 6.95 µM;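 active means inhibition above the mean of compounds lying between control limits plus 3 SD, set per campaign, cut at about 8.5% in these data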
Target sequence (P78536 215-824 limits assumed): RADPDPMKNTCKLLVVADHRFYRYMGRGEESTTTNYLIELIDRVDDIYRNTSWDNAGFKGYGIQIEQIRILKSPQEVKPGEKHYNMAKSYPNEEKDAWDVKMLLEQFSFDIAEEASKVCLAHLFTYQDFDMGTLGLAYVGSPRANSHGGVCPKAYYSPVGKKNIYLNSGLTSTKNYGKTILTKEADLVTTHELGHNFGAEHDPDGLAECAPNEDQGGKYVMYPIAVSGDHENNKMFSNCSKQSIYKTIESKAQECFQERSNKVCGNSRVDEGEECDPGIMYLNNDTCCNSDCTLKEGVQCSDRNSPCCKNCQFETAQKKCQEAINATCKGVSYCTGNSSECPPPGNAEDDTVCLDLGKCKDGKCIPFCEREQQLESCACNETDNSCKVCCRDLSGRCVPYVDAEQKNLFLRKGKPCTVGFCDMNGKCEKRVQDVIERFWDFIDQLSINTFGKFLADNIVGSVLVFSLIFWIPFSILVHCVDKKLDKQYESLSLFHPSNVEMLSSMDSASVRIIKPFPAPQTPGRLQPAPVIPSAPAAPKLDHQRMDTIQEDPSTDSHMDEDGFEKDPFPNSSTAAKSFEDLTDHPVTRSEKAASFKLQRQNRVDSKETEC
PLCb3 inh – blocks human PLC-beta3 enzyme activity | Q01970 | Purified PLC-beta3, fluorogenic substrate, fluorescence | inhibition, % at 12.2 µM | 0.18% of 370,000 active | AID 720704; in the data active means inhibition above about 11%
Tb MetRS inh – Trypanosoma brucei MetRS inhibition; purified T. brucei MetRS, ATP depletion, Kinase-Glo luminescence; inhibition, % at 11.9 µM; 0.4% of 360,000 active; AID 624268;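 active means inhibition above a per-plate cutoff of the control wells' mean inhibition plus 3 SD, cut at about 5.5% in these data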
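Material: parasite MetRS enzyme / Replication: singlicate, one well per compound / Signal: luminescence of leftover ATP / Schedule: 2 h aminoacylation at 25 °C after 15 min preincubation / Medium: HEPES-MgCl2-KCl buffer plus DTT, spermine, BSA, pyrophosphatase / Doses: 11.9 µM single point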
ADAM10 inh – inhibitors of human ADAM10 | O14672 | recombinant ADAM10, EDANS/DABCYL FRET peptide cleavage, 3 h | inhibition, % at 7 µM | 0.62% of 370,000 active | AID 720582;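 active means inhibition above a per-campaign cutoff equal to the mean of compounds falling between control-based bounds plus 3 SD, cut at about 20% in these data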
ADAM10 confirm – human ADAM10 inhibition, confirmation. inhibition, % at 6.95 µM. 1% of 2,100 active. ADAM10 QFRET peptide cleavage, EDANS fluorescence. shares compounds with ADAM10 inh;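 active means inhibition above about 20% chosen separately for each screening run, limit read from the data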
ADAM17 ctr – ADAM17 inhibition, counter-screen for ADAM10 exosite hits | shares compounds with ADAM10 inh | ADAM17 QFRET peptide cleavage, EDANS fluorescence | inhibition, % at 6.95 µM | 0.5% of 2,100 active;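 active means mean triplicate inhibition above the solvent-only control wells' mean plus 3 SD, cut at about 12% in these data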
Each line names hits and unclear results; the compound was inactive in the other large screens (follow-up assays come after a bar, where shown).

CNCCOc1nc(N2CCOCC2)nc(C)c1[N+](=O)[O-]	none
CC(C)C[C@H]1CNC(=S)N1C[C@H]1CCCN1C[C@H](Cc1ccc(O)cc1)N1C[C@H](Cc2ccccc2)N(CC2CCCCCC2)C1=S	none
COC(=O)[C@H](CC(C)C)NS(=O)(=O)N(Cc1ccccc1)[C@@H](CC(C)C)C(=O)OC	none
COc1ccc(NC(=O)/C=C/c2cc(Br)ccc2OC)cc1	none
O/N=C/c1cc(Br)ccc1OCc1ccc(F)cc1	none
C[C@@H]1C(=O)O[C@H](C)[C@H]1C[C@@H](O)[C@](C)(O)C1CC[C@@]2(O)C3=CC(=O)[C@@H]4C[C@@H](O)[C@@H](O)C[C@]4(C)C3CC[C@]12C (some centres not stated)	none
COc1ccc(C(=O)COC(=O)/C=C/c2ccc(S(=O)(=O)Nc3cccc(S(N)(=O)=O)c3)cc2)cc1	ADAM10 inh 21 | ADAM10 confirm inactive | ADAM17 ctr inactive
O=C(c1ccc(-n2cncn2)c2ccoc12)N1CCOCC1	none
CCOc1ccc(NC(=S)N(Cc2ccc(Cl)cc2)Cc2ccco2)cc1	ADAM10 inh 24 | ADAM10 confirm inactive | ADAM17 ctr inactive
CC12CCC(C(=O)Nc3ccccc3-n3cccc3)(CC1=O)C2(C)C (configuration not stated)	none
CSc1ccc(S(=O)(=O)NCc2ccc(Cl)cc2Cl)cc1	Tb MetRS inh 7.5, ADAM10 inh 20 | ADAM10 confirm inactive | ADAM17 ctr inactive
CCOC(=O)C1=C(C(=O)OCC)C2N(Cc3ccc(C#N)cc3)c3ccccc3[C@@]23C[C@@H](C(=O)OC)N(S(=O)(=O)c2ccccc2)C3=N1 (some centres not stated)	none (no result: Tb MetRS inh)
C[C@@H]1CN([C@H](C)CO)C(=O)c2c(c3ccccc3n2C)-c2ccccc2CO[C@@H]1CN(C)S(=O)(=O)c1cccs1	none
O=C(NCc1ccc(F)cc1)c1cnc(-c2ccccn2)nc1C(F)(F)F	ADAM10 inh 66 | ADAM10 confirm inactive | ADAM17 ctr inactive
Cc1cccc(N2C(=O)CC(Sc3nc(C)c4c(n3)CCCC4)C2=O)c1 (configuration not stated)	none
C=C(C)COc1ccc(-c2[nH]ncc2Oc2cccc(OC)c2)c(O)c1	ADAM10 inh 27 | ADAM10 confirm inactive | ADAM17 ctr inactive
O=C(c1ccccc1F)N1CCN(S(=O)(=O)c2ccc(S(=O)(=O)N3CCCCCC3)cc2)CC1	none
COc1ccc(COC(=O)c2cccc(S(=O)(=O)N3CCN(C(C)=O)CC3)c2)cc1	none
COc1cccc(CNc2ccc(Br)cn2)c1O	ADAM10 inh 25 | ADAM10 confirm inactive | ADAM17 ctr inactive
Cc1noc(C)c1COc1cccc(C(=O)OCCOc2ccc(F)cc2)c1	ADAM10 inh 26 | ADAM10 confirm inactive | ADAM17 ctr inactive
CCCOc1ccc(C(=O)CCC(=O)OCC(=O)N2CCN(S(=O)(=O)c3ccc(C)cc3C)CC2)cc1	ADAM10 inh 21 | ADAM10 confirm inactive | ADAM17 ctr inactive
CC(C)N1C(=O)C(Cc2nc3ccccc3c(=O)n2-c2ccccc2)c2ccccc21 (configuration not stated)	ADAM10 inh 86 | ADAM10 confirm inactive | ADAM17 ctr inactive
CCOP(=O)(OCC)C(NC(=O)Nc1ccc(Cl)c(Cl)c1)c1ccccc1 (configuration not stated)	ADAM10 inh 22 | ADAM10 confirm inactive | ADAM17 ctr inactive
C=CCn1c(Cc2cccs2)nnc1SCC(=O)Nc1ccc(C)cc1	none (no result: Tb MetRS inh)
Cc1ccc(S(=O)(=O)N2[C@@H](c3ccc(Cl)cc3)C(C(=O)O)=CC[C@H]2c2ccc(C(C)C)cc2)cc1	ADAM10 inh 21 | ADAM10 confirm inactive | ADAM17 ctr inactive
COc1cccc(CNC(=O)[C@H]2CCCN2C(=O)[C@H]2CCCN2C(=O)c2cccs2)c1	none (no result: Tb MetRS inh)
CCCc1ccc(Oc2cn[nH]c2-c2ccc(O)cc2O)cc1	ADAM10 inh 22 | ADAM10 confirm inactive | ADAM17 ctr inactive
O=C(NC1=N[C@@]2(C=C3CCCCC3n3c(=O)n(-c4ccccc4)c(=O)n32)[C@H](Cc2ccccc2)N1Cc1ccccc1)c1ccccc1 (some centres not stated)	ADAM17 inh 9.7, ADAM10 inh 20 (no result: Tb MetRS inh) | ADAM10 confirm inactive | ADAM17 ctr inactive
O=c1[nH]c(SCCc2ccccc2)nc2c1CCC2	none
COc1cc(Br)cc(CNc2ccc(F)c([N+](=O)[O-])c2)c1O	ADAM10 inh 20 | ADAM10 confirm inactive | ADAM17 ctr inactive
CC(C)CNc1ncnc2c1ncn2[C@H]1CN(C2CCCC2)C[C@@H](CO)O1	none
O=C(Cc1ccccc1)NC1(Cc2ccc(O)cc2)CCCCC1	none
Cc1ccc(C2(c3ccccc3)NC(=O)N(CC(=O)NCc3ccccc3)C2=O)cc1C (configuration not stated)	ADAM10 inh 23 | ADAM10 confirm inactive | ADAM17 ctr inactive
N#Cc1ccc(NC(=O)COC(=O)CSc2nnc(-c3ccc(Cl)cc3)o2)cc1	none
CC(C)COc1ccc(CNC(=S)Nc2ccccc2)cc1Cl	ADAM10 inh 21 | ADAM10 confirm inactive | ADAM17 ctr inactive
CN(c1ccc(NC(=O)CCc2c[nH]c3ccccc23)cc1)c1ccccn1	none (no result: Tb MetRS inh)
Cc1n[nH]c(C)c1N=Nc1ccc(Br)cc1	ADAM10 inh 21 | ADAM10 confirm inactive | ADAM17 ctr inactive
CCc1cccc(C)c1NC(=O)COC(=O)C1CCN(S(=O)(=O)c2ccccc2)CC1	none
O=C(NCCCl)Nc1cccnc1Cl	none
CC(C)CC(COCc1ccc(C(F)(F)F)cc1)N1CCN(C(=O)c2ccc(C(F)(F)F)cc2)CCC1=O (configuration not stated)	ADAM10 inh 27 | ADAM10 confirm inactive | ADAM17 ctr inactive
NNC(=O)c1cccc(COc2ccccc2Br)c1	ADAM10 inh 24 | ADAM10 confirm inactive | ADAM17 ctr inactive
O=C(Nc1ccccc1)OCCN1C(=O)CCC12CCC(c1ccc(Cl)cc1)CC2 (configuration not stated)	none (no result: Tb MetRS inh)
COc1ccc(N2C(=O)C(Cl)=C(Nc3ccccc3O)C2=O)cc1	none
O=S(=O)(NCc1cccc(C(F)(F)F)c1)NCc1ccccc1F	ADAM10 inh 20 | ADAM10 confirm inactive | ADAM17 ctr inactive
COc1ccc(-c2nc(CN3CCN(Cc4ccccc4)CC3)c(C)o2)cc1	ADAM10 inh 79 | ADAM10 confirm inactive | ADAM17 ctr inactive
CCC1(c2ccccc2)NC(=O)N(CC(=O)N(CC(=O)Nc2ccccc2C(F)(F)F)Cc2ccco2)C1=O (configuration not stated)	ADAM10 inh 81 | ADAM10 confirm inactive | ADAM17 ctr inactive
Nc1cccc(S(=O)(=O)N2CCCN(S(=O)(=O)c3ccc4c(c3)OCCO4)CC2)c1	none (no result: Tb MetRS inh)
CNC(=O)c1nnsc1S(=O)(=O)c1ccc(Cl)cc1	none
